Assay results as given in ChEMBL document CHEMBL1287804, “Synthesis, binding studies and molecular modeling of novel cannabinoid receptor ligands” (Bioorg Med Chem, 2010).
Active and inactive are the calls of the source. The calls are words filed in the database; no cut-off is given here.

What was measured:
Cannabinoid receptor 2 [1] = molecular target: T1, Cannabinoid receptor 2 (Homo sapiens, UniProt P34972); experiment: Displacement of [3H]-CP-55940 from human recombinant CB2 receptor expressed in HEK293 cells; assay type: cell-based
How it was run: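 Radioligand binding assay on human recombinant CB2 receptor. The read-out was percent displacement of radioligand at the highest concentration tested. IC50 values were determined, and Ki values were calculated from them.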

Cannabinoid receptor 1 [2] = molecular target: T2, Cannabinoid receptor 1 (Homo sapiens, UniProt P21554); experiment: Displacement of [3H]-CP-55940 from human recombinant CB1 receptor expressed in HEK293 cells at 10 uM; assay type: cell-based
How it was run: (§1)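 Radioligand binding with human recombinant CB1 and CB2 receptors. The highest concentration tested was 10 µM, and percent displacement was recorded at that concentration. IC50 and Ki were calculated for each receptor. The selectivity index is Ki(CB1)/Ki(CB2).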

[3] = molecular target: T3, Fatty-acid amide hydrolase 1 (Rattus norvegicus) (UniProt P97612); experiment: Inhibition of FAAH-mediated [14C]anandamide hydrolysis in rat brain membrane assessed as [14C]-ethanolamine production up to 50 uM after 30 mins by scintillation counting; assay type: cell membranes
T3 sequence (whole entry): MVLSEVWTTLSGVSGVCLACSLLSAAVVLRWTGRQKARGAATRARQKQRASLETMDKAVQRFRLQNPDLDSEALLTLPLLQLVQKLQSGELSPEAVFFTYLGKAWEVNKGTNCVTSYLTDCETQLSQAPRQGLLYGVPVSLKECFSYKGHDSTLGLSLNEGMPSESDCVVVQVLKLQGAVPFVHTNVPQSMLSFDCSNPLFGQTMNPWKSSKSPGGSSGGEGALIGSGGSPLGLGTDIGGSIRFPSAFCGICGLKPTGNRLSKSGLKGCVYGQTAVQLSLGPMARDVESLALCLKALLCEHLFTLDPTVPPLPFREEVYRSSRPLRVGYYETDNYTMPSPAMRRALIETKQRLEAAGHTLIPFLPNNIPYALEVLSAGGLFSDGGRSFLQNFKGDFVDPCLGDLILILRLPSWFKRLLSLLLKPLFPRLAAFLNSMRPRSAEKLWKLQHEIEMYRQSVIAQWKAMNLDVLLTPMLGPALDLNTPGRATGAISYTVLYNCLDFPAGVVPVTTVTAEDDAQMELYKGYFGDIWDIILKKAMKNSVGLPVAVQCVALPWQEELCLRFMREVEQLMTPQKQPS

Cannabinoid receptor 1 [4] = molecular target: T2, Cannabinoid receptor 1; experiment: Displacement of [3H]-CP-55940 from human recombinant CB1 receptor expressed in HEK293 cells; assay type: cell-based; how it was run: as §1
Cannabinoid receptor 2 [5] = molecular target: T1, Cannabinoid receptor 2; experiment: Displacement of [3H]-CP-55940 from human recombinant CB2 receptor expressed in HEK293 cells at 10 uM; assay type: cell-based; how it was run: as §1
Homo sapiens = species: Homo sapiens; experiment: Selectivity index, ratio of Ki for human recombinant CB1 receptor to Ki for human recombinant CB2 receptor; how it was run: as §1

T2 sequence (P21554 whole entry): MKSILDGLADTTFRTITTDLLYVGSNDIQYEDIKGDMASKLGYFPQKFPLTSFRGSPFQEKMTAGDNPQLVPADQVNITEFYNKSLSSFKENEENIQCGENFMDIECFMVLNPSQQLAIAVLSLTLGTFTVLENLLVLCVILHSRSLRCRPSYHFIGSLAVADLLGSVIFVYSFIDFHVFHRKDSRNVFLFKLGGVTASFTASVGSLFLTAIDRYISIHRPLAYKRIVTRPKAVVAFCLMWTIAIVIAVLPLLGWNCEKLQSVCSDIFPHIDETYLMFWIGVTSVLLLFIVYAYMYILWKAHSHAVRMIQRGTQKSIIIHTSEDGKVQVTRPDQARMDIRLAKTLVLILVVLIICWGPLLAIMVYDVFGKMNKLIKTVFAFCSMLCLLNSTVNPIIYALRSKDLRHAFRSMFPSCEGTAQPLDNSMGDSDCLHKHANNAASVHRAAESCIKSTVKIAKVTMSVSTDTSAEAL
T1 sequence (P34972 whole entry): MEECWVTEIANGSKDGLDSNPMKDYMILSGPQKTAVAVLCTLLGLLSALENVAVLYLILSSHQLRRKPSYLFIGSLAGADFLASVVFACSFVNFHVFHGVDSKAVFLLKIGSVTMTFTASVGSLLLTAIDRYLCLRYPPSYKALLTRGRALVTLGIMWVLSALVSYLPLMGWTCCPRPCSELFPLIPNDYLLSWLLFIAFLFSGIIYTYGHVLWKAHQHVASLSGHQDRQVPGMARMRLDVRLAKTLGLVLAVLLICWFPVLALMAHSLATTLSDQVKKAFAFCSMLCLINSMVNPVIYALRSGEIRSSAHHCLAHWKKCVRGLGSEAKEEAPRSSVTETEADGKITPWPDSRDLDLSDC

O=C(/C=C/c1ccc2ccccc2c1)CCC(=O)N1CCCCC1
IC50 (Cannabinoid receptor 2 [1]): > 10 µM
Ki (Cannabinoid receptor 2 [1]): > 10 µM
Activity (Cannabinoid receptor 1 [2]): < 50%
inhibition [3]: inactive
IC50 (Cannabinoid receptor 1 [4]): > 10 µM
Ki (Cannabinoid receptor 1 [4]): > 10 µM
Activity (Cannabinoid receptor 2 [5]): < 50%

C[C@@H](CO)NC(=O)CCCC(=O)/C=C/c1ccc2ccccc2c1
IC50 (Cannabinoid receptor 2 [1]): > 10 µM
Ki (Cannabinoid receptor 2 [1]): > 10 µM
Activity (Cannabinoid receptor 1 [2]): > 10%
inhibition [3]: inactive
IC50 (Cannabinoid receptor 1 [4]): > 10 µM
Ki (Cannabinoid receptor 1 [4]): > 10 µM
Activity (Cannabinoid receptor 2 [5]): 37.7%

O=C(O)CCCC(=O)/C=C/c1ccc2ccccc2c1
IC50 (Cannabinoid receptor 2 [1]): > 10 µM
Ki (Cannabinoid receptor 2 [1]): > 10 µM
Activity (Cannabinoid receptor 1 [2]): 21.5%
inhibition [3]: inactive
IC50 (Cannabinoid receptor 1 [4]): > 10 µM
Ki (Cannabinoid receptor 1 [4]): > 10 µM
Activity (Cannabinoid receptor 2 [5]): 23.4%

O=C(O)CCC(=O)/C=C/c1ccc2ccccc2c1
IC50 (Cannabinoid receptor 2 [1]): > 10 µM
Ki (Cannabinoid receptor 2 [1]): > 10 µM
Activity (Cannabinoid receptor 1 [2]): 11.8%
inhibition [3]: inactive
IC50 (Cannabinoid receptor 1 [4]): > 10 µM
Ki (Cannabinoid receptor 1 [4]): > 10 µM
Activity (Cannabinoid receptor 2 [5]): 13.7%

O=C(/C=C/c1ccc2ccccc2c1)CCC(=O)NC1CC1
IC50 (Cannabinoid receptor 2 [1]): > 10 µM
Ki (Cannabinoid receptor 2 [1]): > 10 µM
Activity (Cannabinoid receptor 1 [2]): 3.25%
inhibition [3]: inactive
IC50 (Cannabinoid receptor 1 [4]): > 10 µM
Ki (Cannabinoid receptor 1 [4]): > 10 µM
Activity (Cannabinoid receptor 2 [5]): 35.6%

COc1ccc(/C=C/C(=O)CCC(=O)NCCO)cc1OC
IC50 (Cannabinoid receptor 2 [1]): > 10 µM
Ki (Cannabinoid receptor 2 [1]): > 10 µM
Activity (Cannabinoid receptor 1 [2]): < 50%
inhibition [3]: inactive
IC50 (Cannabinoid receptor 1 [4]): > 10 µM
Ki (Cannabinoid receptor 1 [4]): > 10 µM
Activity (Cannabinoid receptor 2 [5]): < 50%

O=C(/C=C/c1ccc2ccccc2c1)CCC(=O)N(CCO)CCO
IC50 (Cannabinoid receptor 2 [1]): > 10 µM
Ki (Cannabinoid receptor 2 [1]): > 10 µM
Activity (Cannabinoid receptor 1 [2]): 1.81%
inhibition [3]: inactive
IC50 (Cannabinoid receptor 1 [4]): > 10 µM
Ki (Cannabinoid receptor 1 [4]): > 10 µM
Activity (Cannabinoid receptor 2 [5]): 27.3%

O=C(/C=C/c1ccc2ccccc2c1)CCC(=O)Nc1ccc(O)cc1
IC50 (Cannabinoid receptor 2 [1]): > 10 µM
Ki (Cannabinoid receptor 2 [1]): > 10 µM
Activity (Cannabinoid receptor 1 [2]): < 50%
inhibition [3]: inactive
IC50 (Cannabinoid receptor 1 [4]): > 10 µM
Ki (Cannabinoid receptor 1 [4]): > 10 µM
Activity (Cannabinoid receptor 2 [5]): < 50%

O=C(/C=C/c1ccc(-c2ccccc2)cc1)CCC(=O)NCCO
IC50 (Cannabinoid receptor 2 [1]): > 10 µM
Ki (Cannabinoid receptor 2 [1]): > 10 µM
Activity (Cannabinoid receptor 1 [2]): 5.25%
inhibition [3]: inactive
IC50 (Cannabinoid receptor 1 [4]): > 10 µM
Ki (Cannabinoid receptor 1 [4]): > 10 µM
Activity (Cannabinoid receptor 2 [5]): 46.1%

CCOC(=O)CNC(=O)CCCC(=O)/C=C/c1ccc2ccccc2c1
IC50 (Cannabinoid receptor 2 [1]): > 10 µM
Ki (Cannabinoid receptor 2 [1]): > 10 µM
Activity (Cannabinoid receptor 1 [2]): 41.5%
inhibition [3]: inactive
IC50 (Cannabinoid receptor 1 [4]): > 10 µM
Ki (Cannabinoid receptor 1 [4]): > 10 µM
Activity (Cannabinoid receptor 2 [5]): 41.7%

O=C(CCC(=O)NCCO)CCc1ccc(-c2ccccc2)cc1
IC50 (Cannabinoid receptor 2 [1]): 8.85 µM
Ki (Cannabinoid receptor 2 [1]): 2.25 µM
Activity (Cannabinoid receptor 1 [2]): 10.9%
inhibition [3]: inactive
Ratio Ki (Homo sapiens): > 4.44
IC50 (Cannabinoid receptor 1 [4]): > 10 µM
Ki (Cannabinoid receptor 1 [4]): > 10 µM
Activity (Cannabinoid receptor 2 [5]): 53%

C[C@H](CO)NC(=O)CCC(=O)/C=C/c1ccc2ccccc2c1
IC50 (Cannabinoid receptor 2 [1]): > 10 µM
Ki (Cannabinoid receptor 2 [1]): > 10 µM
Activity (Cannabinoid receptor 1 [2]): 2.48%
inhibition [3]: inactive
IC50 (Cannabinoid receptor 1 [4]): > 10 µM
Ki (Cannabinoid receptor 1 [4]): > 10 µM
Activity (Cannabinoid receptor 2 [5]): 38.3%

O=C(CCC(=O)N1CCOCC1)c1ccc(-c2ccccc2)cc1
IC50 (Cannabinoid receptor 2 [1]): > 10 µM
Ki (Cannabinoid receptor 2 [1]): > 10 µM
Activity (Cannabinoid receptor 1 [2]): 12.2%
inhibition [3]: inactive
IC50 (Cannabinoid receptor 1 [4]): > 10 µM
Ki (Cannabinoid receptor 1 [4]): > 10 µM
Activity (Cannabinoid receptor 2 [5]): 14.9%

O=C(/C=C/c1ccc2ccccc2c1)CCCC(=O)NC1CC1
IC50 (Cannabinoid receptor 2 [1]): 8.02 µM
Ki (Cannabinoid receptor 2 [1]): 2.04 µM
Activity (Cannabinoid receptor 1 [2]): 15.3%
inhibition [3]: inactive
Ratio Ki (Homo sapiens): > 4.9
IC50 (Cannabinoid receptor 1 [4]): > 10 µM
Ki (Cannabinoid receptor 1 [4]): > 10 µM
Activity (Cannabinoid receptor 2 [5]): 56.7%

O=C(/C=C/c1ccc2ccccc2c1)CCC(=O)NCCO
IC50 (Cannabinoid receptor 2 [1]): 1 µM
Ki (Cannabinoid receptor 2 [1]): 1.03 µM
Activity (Cannabinoid receptor 1 [2]): 0%
inhibition [3]: inactive
Ratio Ki (Homo sapiens): > 4.41
IC50 (Cannabinoid receptor 1 [4]): > 10 µM
Ki (Cannabinoid receptor 1 [4]): > 10 µM
Activity (Cannabinoid receptor 2 [5]): 56.5%

COc1ccc(/C=C/C(=O)CCC(=O)N2CCCCC2)cc1OC
IC50 (Cannabinoid receptor 2 [1]): > 10 µM
Ki (Cannabinoid receptor 2 [1]): > 10 µM
Activity (Cannabinoid receptor 1 [2]): < 50%
inhibition [3]: inactive
IC50 (Cannabinoid receptor 1 [4]): > 10 µM
Ki (Cannabinoid receptor 1 [4]): > 10 µM
Activity (Cannabinoid receptor 2 [5]): 50%

O=C(/C=C/c1ccc2ccccc2c1)CCCC(=O)N1CCCCC1
IC50 (Cannabinoid receptor 2 [1]): > 10 µM
Ki (Cannabinoid receptor 2 [1]): > 10 µM
Activity (Cannabinoid receptor 1 [2]): 34%
inhibition [3]: inactive
IC50 (Cannabinoid receptor 1 [4]): > 10 µM
Ki (Cannabinoid receptor 1 [4]): > 10 µM
Activity (Cannabinoid receptor 2 [5]): 36.8%

COc1ccc(/C=C/C(=O)CCC(=O)Nc2ccc(O)cc2)cc1
IC50 (Cannabinoid receptor 2 [1]): > 10 µM
Ki (Cannabinoid receptor 2 [1]): > 10 µM
Activity (Cannabinoid receptor 1 [2]): < 50%
inhibition [3]: inactive
IC50 (Cannabinoid receptor 1 [4]): > 10 µM
Ki (Cannabinoid receptor 1 [4]): > 10 µM
Activity (Cannabinoid receptor 2 [5]): < 50%

O=C(/C=C/c1ccc2ccccc2c1)CCCC(=O)NCCO
IC50 (Cannabinoid receptor 2 [1]): 4.08 µM
Ki (Cannabinoid receptor 2 [1]): 1.03 µM
Activity (Cannabinoid receptor 1 [2]): 4.58%
inhibition [3]: inactive
Ratio Ki (Homo sapiens): > 9.71
IC50 (Cannabinoid receptor 1 [4]): > 10 µM
Ki (Cannabinoid receptor 1 [4]): > 10 µM
Activity (Cannabinoid receptor 2 [5]): 72%

CCOC(=O)CNC(=O)CCC(=O)/C=C/c1ccc2ccccc2c1
IC50 (Cannabinoid receptor 2 [1]): 9.82 µM
Ki (Cannabinoid receptor 2 [1]): 2.5 µM
Activity (Cannabinoid receptor 1 [2]): 5.73%
inhibition [3]: inactive
Ratio Ki (Homo sapiens): > 4
IC50 (Cannabinoid receptor 1 [4]): > 10 µM
Ki (Cannabinoid receptor 1 [4]): > 10 µM
Activity (Cannabinoid receptor 2 [5]): 54.6%
